Laboratory results reported in ChEMBL document CHEMBL3616436, “Synthesis, cytotoxicity and antimicrobial activity of thiourea derivatives incorporating 3-(trifluoromethyl)phenyl moiety” (Eur J Med Chem, 2015).
Converted amounts (≈) assume the structure as drawn.

Assays:
[1] = Cytotoxicity against human MT4 cells; format: cell-based
[2] = test system: Vesicular stomatitis virus; assay: Antiviral activity against Vesicular stomatitis virus ATCC VR 1540 infected in African green monkey Vero 76 cells assessed as reduction of virus-plaque formation after 2 days by crystal violet staining; format: functional, organism-based; details: ATCC VR 1540, Vero, 48 h
[3] = test system: Human immunodeficiency virus 1; assay: Antiviral activity against HIV1 3B infected in human MT4 cells assessed as protection against virus-induced cytopathogenicity by MTT assay; format: functional, organism-based; details: Human immunodeficiency virus 1, 3B
[4] = Cytotoxicity against bovine MDBK cells assessed as cell viability after 48 to 96 hrs by MTT assay; format: cell-based, Bos taurus; details: cattle
[5] = Antiviral activity against Bovine viral diarrhea virus 1-NADL ATCC VR-534 infected in MDBK cells assessed as protection against virus-induced cytopathogenicity after 3 to 4 days by MTT assay; format: functional, cell-based; details: Bovine viral diarrhea virus isolates and strains, ATCC VR-534, MDBK
In short: (§1)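 Cells seeded in 96-well plates (BHK 5x10^4, MDBK 3x10^4 cells/well), grown overnight to confluence, infected at m.o.i. 0.01 (BHK for Reo-1, MDBK for BVDV); serial compound dilutions in maintenance medium with 0.5% inactivated FBS added after 1 h; viability by MTT after 3–4 days at 37°C; EC50 for 50% protection by linear regression.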

[6] = Cytotoxicity against BHK cells assessed as cell viability after 48 to 96 hrs by MTT assay; format: cell-based, Mesocricetus auratus; details: hamster
Yellow fever virus = assay: Antiviral activity against Yellow fever virus 17D infected in BHK cells assessed as protection against virus-induced cytopathogenicity after 3 to 4 days by MTT assay; format: functional, cell-based
[7] = test system: Mammalian orthoreovirus 1; assay: Antiviral activity against Reovirus type-1 ATCC VR-214 infected in BHK cells assessed as protection against virus-induced cytopathogenicity after 3 to 4 days by MTT assay; format: functional, cell-based; details: Mammalian orthoreovirus 1, ATCC VR-214, BHK; in short: as §1
[8] = Cytotoxicity against African green monkey Vero 76 cells assessed as cell viability after 48 to 96 hrs by crystal violet staining; format: cell-based; details: chlorocebus sabaeus
Coxsackievirus B5 = assay: Antiviral activity against Human coxsackievirus B5 ATCC VR-29 infected in African green monkey Vero 76 cells assessed as reduction of virus-plaque formation after 3 days by crystal violet staining; format: functional, organism-based; details: Enterovirus B, ATCC VR-29, Vero, 72 h
In short: (§2)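 Plaque reduction: Vero-76 at 2x10^5 cells/well grown to confluent monolayers, infected 2 h at 50–100 PFU/well; after removing unadsorbed virus, overlay of D-MEM, 1% inactivated FBS, 0.75% methylcellulose with or without serial compound dilutions; 3 days at 37°C, fixed and stained with crystal violet in 50% ethanol, plaques counted; EC50 by linear regression.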

Poliovirus 1 = assay: Antiviral activity against Poliovirus type 1 ATCC VR-1562 infected in African green monkey Vero 76 cells assessed as reduction of virus-plaque formation after 2 days by crystal violet staining; format: functional, organism-based; details: Enterovirus C, ATCC VR-1562, Vero, 48 h
Vaccinia virus = assay: Antiviral activity against Human Vaccinia virus ATCC VR-1549 infected in African green monkey Vero 76 cells assessed as reduction of virus-plaque formation after 3 days by crystal violet staining; format: functional, organism-based; details: Orthopoxvirus vaccinia, ATCC VR-1549, Vero, 72 h
Human alphaherpesvirus 1 = assay: Antiviral activity against Human herpesvirus 1 KOS ATCC VR-1493 infected in African green monkey Vero 76 cells assessed as reduction of virus-plaque formation after 3 days by crystal violet staining; format: functional, organism-based; details: Human alphaherpesvirus 1, KOS ATCC VR1493, Vero, 72 h; in short: as §2
Staphylococcus aureus [9] = assay: Antimicrobial activity against Staphylococcus aureus NCTC 4163 at 400 ug after 18 hrs by disc-diffusion method; format: functional; details: NCTC 4163, 18 h, read-out: IZ
In short: (§3)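 Disc diffusion on Mueller-Hinton II agar per CLSI; 9 mm paper discs loaded with 400 µg compound from DMSO solution, dried, placed on agar; growth inhibition zone diameter read after 18 h at 35°C.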

Staphylococcus aureus [10] = assay: Antimicrobial activity against Staphylococcus aureus ATCC 25923 at 400 ug after 18 hrs by disc-diffusion method; format: functional; details: ATCC 25923, 18 h, read-out: IZ; in short: as §3
Staphylococcus aureus [11] = assay: Antimicrobial activity against Staphylococcus aureus ATCC 6538 at 400 ug after 18 hrs by disc-diffusion method; format: functional; details: ATCC 6538, 18 h, read-out: IZ; in short: as §3
Staphylococcus aureus [12] = assay: Antimicrobial activity against Staphylococcus aureus ATCC 29213 at 400 ug after 18 hrs by disc-diffusion method; format: functional; details: ATCC 29213, 18 h, read-out: IZ; in short: as §3
[13] = test system: Staphylococcus epidermidis; assay: Antimicrobial activity against Staphylococcus epidermidis ATCC 12228 at 400 ug after 18 hrs by disc-diffusion method; format: functional; details: ATCC 12228, 18 h, read-out: IZ; in short: as §3
[14] = test system: Staphylococcus epidermidis; assay: Antimicrobial activity against Staphylococcus epidermidis ATCC 35984 at 400 ug after 18 hrs by disc-diffusion method; format: functional; details: ATCC 35984, 18 h, read-out: IZ; in short: as §3
Bacillus subtilis = assay: Antimicrobial activity against Bacillus subtilis ATCC 6633 at 400 ug after 18 hrs by disc-diffusion method; format: functional; details: ATCC 6633, 18 h, read-out: IZ; in short: as §3
Bacillus cereus = assay: Antimicrobial activity against Bacillus cereus ATCC 11778 at 400 ug after 18 hrs by disc-diffusion method; format: functional; details: ATCC 11778, 18 h, read-out: IZ; in short: as §3
Enterococcus hirae = assay: Antimicrobial activity against Enterococcus hirae ATCC 10541 at 400 ug after 18 hrs by disc-diffusion method; format: functional; details: ATCC 10541, 18 h, read-out: IZ; in short: as §3
Enterococcus faecalis = assay: Antimicrobial activity against Enterococcus faecalis ATCC 29212 at 400 ug after 18 hrs by disc-diffusion method; format: functional; details: ATCC 29212, 18 h, read-out: IZ; in short: as §3
Micrococcus luteus [15] = assay: Antimicrobial activity against Micrococcus luteus ATCC 10240 at 400 ug after 18 hrs by disc-diffusion method; format: functional; details: ATCC 10240, 18 h, read-out: IZ; in short: as §3
Micrococcus luteus [16] = assay: Antimicrobial activity against Micrococcus luteus ATCC 9341 at 400 ug after 18 hrs by disc-diffusion method; format: functional; details: ATCC 9341, 18 h, read-out: IZ; in short: as §3
Proteus vulgaris = assay: Antimicrobial activity against Proteus vulgaris NCTC 4635 at 400 ug after 18 hrs by disc-diffusion method; format: functional; details: NCTC 4635, 18 h, read-out: IZ; in short: as §3
Staphylococcus aureus [17] = assay: Antimicrobial activity against Staphylococcus aureus NCTC 4163 after 18 hrs by twofold serial microdilution method; format: functional; details: NCTC 4163, 18 h
Staphylococcus aureus [18] = assay: Antimicrobial activity against Staphylococcus aureus ATCC 25923 after 18 hrs by twofold serial microdilution method; format: functional; details: ATCC 25923, 18 h
Staphylococcus aureus [19] = assay: Antimicrobial activity against Staphylococcus aureus ATCC 6538 after 18 hrs by twofold serial microdilution method; format: functional; details: ATCC 6538, 18 h
Staphylococcus aureus [20] = assay: Antimicrobial activity against Staphylococcus aureus ATCC 29213 after 18 hrs by twofold serial microdilution method; format: functional; details: ATCC 29213, 18 h
[21] = test system: Staphylococcus epidermidis; assay: Antimicrobial activity against Staphylococcus epidermidis ATCC 12228 after 18 hrs by twofold serial microdilution method; format: functional; details: ATCC 12228, 18 h
[22] = test system: Staphylococcus epidermidis; assay: Antimicrobial activity against Staphylococcus epidermidis ATCC 35984 after 18 hrs by twofold serial microdilution method; format: functional; details: ATCC 35984, 18 h
[23] = test system: Mycobacterium tuberculosis; assay: Antimycobacterial activity against Mycobacterium tuberculosis H37Rv ATCC 25618; format: functional
In short: (§4)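 Classical test-tube successive-dilution method in Youmans' modification of Proskauer and Beck liquid medium with 10% bovine serum. Inoculum came from 14-day cultures. DMSO stock was 10 mg/mL, diluted geometrically in medium. Tubes were incubated at 37 °C. Concentrations tested were 3.1, 6.2, 12.5, 25, 50 and 100 µg/ml. MIC is the minimum concentration inhibiting growth relative to compound-free tubes.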

[24] = test system: Mycobacterium tuberculosis; assay: Antimycobacterial activity against drug-sensitive Mycobacterium tuberculosis Spec. 192; format: functional; in short: as §4

Compound	CC50 [1] [µM]	EC50 [2] [µM]	EC50 [3] [µM]	CC50 [4] [µM]	EC50 [5] [µM]	CC50 [6] [µM]	EC50 (Yellow fever virus) [µM]	EC50 [7] [µM]	CC50 [8] [µM]	EC50 (Coxsackievirus B5) [µM]	EC50 (Poliovirus 1) [µM]	EC50 (Vaccinia virus) [µM]	EC50 (Human alphaherpesvirus 1) [µM]	zone of inhibition at 400 µg/disc (Staphylococcus aureus [9]) [mm]	zone of inhibition at 400 µg/disc (Staphylococcus aureus [10]) [mm]	zone of inhibition at 400 µg/disc (Staphylococcus aureus [11]) [mm]	zone of inhibition at 400 µg/disc (Staphylococcus aureus [12]) [mm]	zone of inhibition at 400 µg/disc [13] [mm]	zone of inhibition at 400 µg/disc [14] [mm]	zone of inhibition at 400 µg/disc (Bacillus subtilis) [mm]	further results
FC(F)(F)c1cccc(NC(=S)Nc2ccccc2)c1	39	> 39	> 39	49	> 49	41	> 41	> 41	39	> 39	> 39	> 39	> 39	24	23	21	23	23	23	21	zone of inhibition at 400 µg/disc (Bacillus cereus): 22 mm; zone of inhibition at 400 µg/disc (Enterococcus hirae): 25 mm; zone of inhibition at 400 µg/disc (Enterococcus faecalis): 15 mm; zone of inhibition at 400 µg/disc (Micrococcus luteus [15]): 22 mm; zone of inhibition at 400 µg/disc (Micrococcus luteus [16]): 24 mm; zone of inhibition at 400 µg/disc (Proteus vulgaris): 11 mm; MIC (Staphylococcus aureus [17]): 16 µg/mL (≈ 54 µM); MIC (Staphylococcus aureus [18]): 16 µg/mL (≈ 54 µM); MIC (Staphylococcus aureus [19]): 16 µg/mL (≈ 54 µM); MIC (Staphylococcus aureus [20]): 16 µg/mL (≈ 54 µM); MIC [21]: 32 µg/mL (≈ 108 µM); MIC [22]: 16 µg/mL (≈ 54 µM); MIC [23]: 50 µg/mL (≈ 169 µM); MIC [24]: 50 µg/mL (≈ 169 µM)
Nc1nc2c(ncn2COCCO)c(=O)[nH]1 [ACYCLOVIR]	–	–	–	–	–	–	–	–	13	–	–	–	–	–	–	–	–	–	–	–	–
Fc1ccc(NC(=S)Nc2cccc(C(F)(F)F)c2)cc1	31	> 40	> 31	41	> 41	26	> 26	> 26	40	> 40	> 40	> 40	> 40	27	23	25	25	26	25	25	zone of inhibition at 400 µg/disc (Bacillus cereus): 23 mm; zone of inhibition at 400 µg/disc (Enterococcus hirae): 30 mm; zone of inhibition at 400 µg/disc (Enterococcus faecalis): 20 mm; zone of inhibition at 400 µg/disc (Micrococcus luteus [15]): 28 mm; zone of inhibition at 400 µg/disc (Micrococcus luteus [16]): 28 mm; zone of inhibition at 400 µg/disc (Proteus vulgaris): 14 mm; MIC (Staphylococcus aureus [17]): 8 µg/mL (≈ 25.5 µM); MIC (Staphylococcus aureus [18]): 8 µg/mL (≈ 25.5 µM); MIC (Staphylococcus aureus [19]): 16 µg/mL (≈ 50.9 µM); MIC (Staphylococcus aureus [20]): 16 µg/mL (≈ 50.9 µM); MIC [21]: 16 µg/mL (≈ 50.9 µM); MIC [22]: 16 µg/mL (≈ 50.9 µM); MIC [23]: 25 µg/mL (≈ 79.5 µM); MIC [24]: 25 µg/mL (≈ 79.5 µM)
